Assays:
Format in all cases: functional
Details in all cases: read-out: GI
[1] = test system: NCI/ADR-RES; assay: Antiproliferative activity against human NCI-ADR-RES cells assessed as cell growth inhibition at 10 uM incubated for 48 hrs by SRB assay relative to control
[2] = test system: SF-268; assay: Antiproliferative activity against human SF-268 cells assessed as cell growth inhibition at 10 uM incubated for 48 hrs by SRB assay relative to control
[3] = test system: NCI-H226; assay: Antiproliferative activity against human NCI-H226 cells assessed as cell growth inhibition at 10 uM incubated for 48 hrs by SRB assay relative to control
Outline: (§1)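 Cells plated in 96-well plates at […] cells/well and preincubated 24 h at 37 °C, 5% CO2. Time-zero plates were TCA-fixed. Compound was diluted in medium with 50 µg/mL gentamicin and cells exposed for 48 h. Adherent cells fixed with 10% final TCA; suspension cells with 16% final TCA. Plates stained with 0.4% SRB in 1% acetic acid, dye solubilized in 10 mM Trizma, absorbance read at 515 nm. Percent growth calculated against time-zero and control.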

[4] = test system: OVCAR-4; assay: Antiproliferative activity against human OVCAR-4 cells assessed as cell growth inhibition at 10 uM incubated for 48 hrs by SRB assay relative to control
[5] = test system: COLO 205; assay: Antiproliferative activity against human COLO 205 cells assessed as cell growth inhibition at 10 uM incubated for 48 hrs by SRB assay relative to control
[6] = test system: MDA-MB-435; assay: Antiproliferative activity against human MDA-MB-435 cells assessed as cell growth inhibition at 10 uM incubated for 48 hrs by SRB assay relative to control
[7] = test system: K562; assay: Antiproliferative activity against human K562 cells assessed as cell growth inhibition at 10 uM incubated for 48 hrs by SRB assay relative to control
[8] = test system: HOP-92; assay: Antiproliferative activity against human HOP-92 cells assessed as cell growth inhibition at 10 uM incubated for 48 hrs by SRB assay relative to control; outline: as §1
[9] = test system: UACC-62; assay: Antiproliferative activity against human UACC-62 cells assessed as cell growth inhibition at 10 uM incubated for 48 hrs by SRB assay relative to control
Outline: (§2)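 Cells pre-incubated 24 h at 37°C, 5% CO2, then exposed to compound (DMSO stock diluted in medium with 50 µg/mL gentamicin) for 48 h. Adherent cells fixed with cold TCA (final 10%, 60 min, 4°C); suspension cells fixed with 16% TCA final. Stained with 0.4% SRB in 1% acetic acid for 10 min, dye solubilized in 10 mM Trizma base, absorbance read at 515 nm. Growth calculated against time-zero and untreated control plates.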

[10] = test system: HOP-62; assay: Antiproliferative activity against human HOP-62 cells assessed as cell growth inhibition at 10 uM incubated for 48 hrs by SRB assay relative to control
[11] = test system: SW-620; assay: Antiproliferative activity against human SW620 cells assessed as cell growth inhibition at 10 uM incubated for 48 hrs by SRB assay relative to control; outline: as §2
[12] = test system: A549; assay: Antiproliferative activity against human A549 cells assessed as cell growth inhibition at 10 uM incubated for 48 hrs by SRB assay relative to control
[13] = test system: HCT-116; assay: Antiproliferative activity against human HCT-116 cells assessed as cell growth inhibition at 10 uM incubated for 48 hrs by SRB assay relative to control
[14] = test system: SF-539; assay: Antiproliferative activity against human SF-539 cells assessed as cell growth inhibition at 10 uM incubated for 48 hrs by SRB assay relative to control; outline: as §1
[15] = test system: HT-29; assay: Antiproliferative activity against human HT-29 cells assessed as cell growth inhibition at 10 uM incubated for 48 hrs by SRB assay relative to control; outline: as §1
[16] = test system: SNB-19; assay: Antiproliferative activity against human SNB-19 cells assessed as cell growth inhibition at 10 uM incubated for 48 hrs by SRB assay relative to control; outline: as §2
[17] = test system: NCI-H460; assay: Antiproliferative activity against human NCI-H460 cells assessed as cell growth inhibition at 10 uM incubated for 48 hrs by SRB assay relative to control
[18] = test system: A498; assay: Antiproliferative activity against human A498 cells assessed as cell growth inhibition at 10 uM incubated for 48 hrs by SRB assay relative to control; outline: as §1
[19] = test system: T47D; assay: Antiproliferative activity against human T47D cells assessed as cell growth inhibition at 10 uM incubated for 48 hrs by SRB assay relative to control; outline: as §2
[20] = test system: UACC-257; assay: Antiproliferative activity against human UACC-257 cells assessed as cell growth inhibition at 10 uM incubated for 48 hrs by SRB assay relative to control; outline: as §2
[21] = test system: EKVX; assay: Antiproliferative activity against human EKVX cells assessed as cell growth inhibition at 10 uM incubated for 48 hrs by SRB assay relative to control
[22] = test system: 786-0; assay: Antiproliferative activity against human 786-0 cells assessed as cell growth inhibition at 10 uM incubated for 48 hrs by SRB assay relative to control
[23] = test system: LOX IMVI; assay: Antiproliferative activity against human LOX IMVI cells assessed as cell growth inhibition at 10 uM incubated for 48 hrs by SRB assay relative to control
[24] = test system: NCI-H23; assay: Antiproliferative activity against human NCI-H23 cells assessed as cell growth inhibition at 10 uM incubated for 48 hrs by SRB assay relative to control
[25] = test system: SNB-75; assay: Antiproliferative activity against human SNB-75 cells assessed as cell growth inhibition at 10 uM incubated for 48 hrs by SRB assay relative to control; outline: as §2

Row | Compound | inhibition of growth at 10 µM [1] [%] | inhibition of growth at 10 µM [2] [%] | inhibition of growth at 10 µM [3] [%] | inhibition of growth at 10 µM [4] [%] | inhibition of growth at 10 µM [5] [%] | inhibition of growth at 10 µM [6] [%] | inhibition of growth at 10 µM [7] [%] | inhibition of growth at 10 µM [8] [%] | inhibition of growth at 10 µM [9] [%] | inhibition of growth at 10 µM [10] [%] | inhibition of growth at 10 µM [11] [%] | inhibition of growth at 10 µM [12] [%] | inhibition of growth at 10 µM [13] [%] | inhibition of growth at 10 µM [14] [%] | inhibition of growth at 10 µM [15] [%] | inhibition of growth at 10 µM [16] [%] | inhibition of growth at 10 µM [17] [%] | inhibition of growth at 10 µM [18] [%] | inhibition of growth at 10 µM [19] [%] | inhibition of growth at 10 µM [20] [%] | other results
1 | Cc1nc2c(cnn2-c2ccccc2)c(=O)n1-c1ccc(N)cc1 | < 15 | 17.4 | 18 | 48.7 | < 15 | 22.9 | 52.1 | < 15 | 34.5 | 16.2 | < 15 | < 15 | 25.9 | 19.4 | < 15 | < 15 | 16.8 | 16.8 | 64.9 | 34.3 | inhibition of growth at 10 µM [21]: 63.3%; inhibition of growth at 10 µM [22]: < 15%; inhibition of growth at 10 µM [23]: 18.5%; inhibition of growth at 10 µM [24]: 40.1%; inhibition of growth at 10 µM [25]: 28.1%
2 | COc1ccc(/C=C/C(=O)c2ccc(-n3c(C)nc4c(cnn4-c4ccccc4)c3=O)cc2)cc1 | 37.6 | < 15 | 29.4 | 34.3 | < 15 | 88.8 | 87.6 | < 15 | 50 | 19.5 | 24.9 | < 15 | 90.3 | 22.4 | 28.5 | 18.2 | < 15 | < 15 | 65.3 | 25.4 | inhibition of growth at 10 µM [21]: 57.1%; inhibition of growth at 10 µM [22]: 15.4%; inhibition of growth at 10 µM [23]: 56%; inhibition of growth at 10 µM [24]: 27.6%; inhibition of growth at 10 µM [25]: < 15%
3 | Cc1nc2c(cnn2-c2ccccc2)c(=O)n1-c1ccc(NC(=O)c2ccco2)cc1 | < 15 | < 15 | < 15 | 21.2 | < 15 | < 15 | 30.1 | < 15 | 16.6 | < 15 | < 15 | < 15 | < 15 | < 15 | < 15 | < 15 | < 15 | < 15 | 34 | < 15 | inhibition of growth at 10 µM [21]: 26.9%; inhibition of growth at 10 µM [22]: < 15%; inhibition of growth at 10 µM [23]: < 15%; inhibition of growth at 10 µM [24]: < 15%; inhibition of growth at 10 µM [25]: < 15%
4 | CC(=O)Nc1ccc(-n2c(C)nc3c(cnn3-c3ccccc3)c2=O)cc1 | < 15 | < 15 | 33.5 | 44.8 | < 15 | 21.1 | 55.4 | 17 | 38.3 | < 15 | < 15 | < 15 | 28.9 | 18.9 | < 15 | 16.4 | < 15 | 16.1 | < 15 | 41.7 | inhibition of growth at 10 µM [21]: 66.8%; inhibition of growth at 10 µM [22]: < 15%; inhibition of growth at 10 µM [23]: 21.1%; inhibition of growth at 10 µM [24]: 31.7%; inhibition of growth at 10 µM [25]: < 15%
5 | Cc1nc2c(cnn2-c2ccccc2)c(=O)n1-c1ccc(N2C(=O)C=CC2=O)cc1 | < 15 | < 15 | < 15 | < 15 | < 15 | < 15 | < 15 | < 15 | < 15 | < 15 | < 15 | < 15 | < 15 | < 15 | < 15 | < 15 | < 15 | < 15 | < 15 | < 15 | inhibition of growth at 10 µM [21]: < 15%; inhibition of growth at 10 µM [22]: < 15%; inhibition of growth at 10 µM [23]: < 15%; inhibition of growth at 10 µM [24]: < 15%; inhibition of growth at 10 µM [25]: < 15%
